Measured values taken from the array DNA melting data of Ke et al. (doi:10.1101/2024.01.08.574731).

Legend:
[1] = melting temperature; fluorescence melt of hairpins on a sequencing array, two-state fit, raised by 9.35 °C to match UV melts; details: sodium 0.088 M
In short: (§1)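 With Cy3 and quencher oligos annealed, library hairpins on a sequenced MiSeq flow cell were imaged for Cy3 fluorescence in 50 mM Na-HEPES pH 8.0, 25 mM NaCl, in 2.5 °C steps up to 60 °C. Melting temperature and folding enthalpy were derived from bootstrapped two-state fits of signals normalised to pre-quench Cy3 and to control constructs. Four replicates were combined by inverse variance, with fitted temperatures raised by 9.35 °C to match UV melts.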

[2] = folding enthalpy; higher = less favourable; fluorescence melt of hairpins on a sequencing array, two-state fit; details: sodium 0.088 M
In short: as §1

Row | Sequence | Tm [1] | folding enthalpy [2]
1 | GTATATCGAAAGATCTAC (((.(((....))).))) | 31.8 °C | -19.5 kcal/mol
2 | GTATCCACGAAAGTGTAC (((..(((....)))))) | 21.2 °C | -10.6 kcal/mol
3 | GTATCCGAAAGGACGTAC ((((((....)))..))) | 25.9 °C | -9.37 kcal/mol
4 | GTATCCGAAAGGACTAC ((((((....))).))) | 35.9 °C | -14.3 kcal/mol
5 | GTATCCGAAAGGAGGTAC ((((((....)))..))) | 28.5 °C | -10.3 kcal/mol
6 | GTATCCGAAAGGATATAC ((((((....)))..))) | 44.8 °C | -13.8 kcal/mol
7 | GTATCCGAAAGGATTTAC ((((((....)))..))) | 30.6 °C | -12 kcal/mol
8 | GTATCCGGAAACAGATAC (((((.(....).))))) | 31.7 °C | -23.4 kcal/mol
9 | GTATCCGGAAACGGACAC ((.((((....)))).)) | 39 °C | -19.8 kcal/mol
10 | GTATCGCCGAAAGGCTAC (((..(((....)))))) | 32.9 °C | -6.58 kcal/mol
11 | GTATCGGGAAACTGATGC (.(((.(....).))).) | 33.1 °C | -29.6 kcal/mol
12 | GTATCTCGAAAGAGCTAC (((.(((....))).))) | 36 °C | -21.8 kcal/mol
13 | GTATCTGGAAACAGACAC ((.((((....)))).)) | 30.7 °C | -26.2 kcal/mol
14 | GTATCTGGAAACAGATAC (((((((....))))))) | 56.1 °C | -39.5 kcal/mol
15 | GTATCTGGAAACGGATAC (((((.(....).))))) | 44.8 °C | -38 kcal/mol
16 | GTATGAGGAAACCCATAC (((((.(....).))))) | 35.3 °C | -30.3 kcal/mol
17 | GTATGCCGAAAGGCGTAC (((.(((....))).))) | 63.4 °C | -26.2 kcal/mol
18 | GTATGCGAAAGCAGATAC ((((((....)))..))) | 36.7 °C | -12.9 kcal/mol
19 | GTATGCGAAAGCATTTAC ((((((....)))..))) | 30.6 °C | -8.67 kcal/mol
20 | GTATGCGCGAAAGCGTAC (((..(((....)))))) | 31.3 °C | -9.22 kcal/mol
21 | GTATGGGGAAACCCATGC (.(((((....))))).) | 49 °C | -20.9 kcal/mol
22 | GTATGTACGAAAGTATAC (((..(((....)))))) | 31 °C | -11.4 kcal/mol
23 | GTATGTCGAAAGACTAC (((.(((....)))))) | 41.3 °C | -19.2 kcal/mol

Row | Sequence | Tm [1] | folding enthalpy [2]
24 | GTATGTGGAAACACATGC (.(((((....))))).) | 47.9 °C | -24.3 kcal/mol
25 | GTATGTGGAAACATATGC (.((.((....)).)).) | 37.5 °C | -24.1 kcal/mol
26 | GTATGTGGAAACATGTAC (((..((....))..))) | 30.9 °C | -16.4 kcal/mol
27 | GTATGTGGAAACGCATAC (((((.(....).))))) | 46.9 °C | -29.7 kcal/mol
28 | GTATTAGCGAAAGCTTAC (((..(((....)))))) | 25.5 °C | -12.8 kcal/mol
29 | GTATTCGAAAGAATTTAC ((((((....)))..))) | 27.5 °C | -12.2 kcal/mol
30 | GTATTCGGAAACAAATAC (((((.(....).))))) | 22.5 °C | -10.3 kcal/mol
31 | GTATTGACGAAAGTCTAC (((..(((....)))))) | 25.1 °C | -8.47 kcal/mol
32 | GTATTGCGAAAGCATTAC (((.(((....))).))) | 44.9 °C | -23.7 kcal/mol
33 | GTATTGGGAAACTAATAC (((((.(....).))))) | 34.8 °C | -22.2 kcal/mol
34 | GTATTTCCGAAAGGATAC (((..(((....)))))) | 26 °C | -11.8 kcal/mol
35 | GTATTTCGAAAGAAGTAC (((.(((....))).))) | 40.4 °C | -34.3 kcal/mol
36 | GTCAAACGAAAGTTGGAC (((.(((....))).))) | 49.9 °C | -24.8 kcal/mol
37 | GTCAACACGAAAGTGGAC (((..(((....)))))) | 38.6 °C | -19.3 kcal/mol
38 | GTCAACCGAAAGGTCGAC (((.(((....))).))) | 50.9 °C | -35.1 kcal/mol
39 | GTCAACGAAAGTTATGAC ((((((....)))..))) | 33.1 °C | -20.5 kcal/mol
40 | GTCAACGAAAGTTCAGAC ((((((....)))..))) | 28.3 °C | -11.4 kcal/mol
41 | GTCAACGAAAGTTGAC ((((((....)))))) | 68.9 °C | -37.4 kcal/mol
42 | GTCAACGAAAGTTTGGAC ((((((....)))..))) | 27.8 °C | -13.8 kcal/mol
43 | GTCAACGGAAACGTTGAC (((((((....))))))) | 69 °C | -45.2 kcal/mol
44 | GTCAATACGAAAGTAGAC (((..(((....)))))) | 27.3 °C | -12 kcal/mol
45 | GTCAATGGAAACATTGAC (((((((....))))))) | 58.9 °C | -39.8 kcal/mol
46 | GTCACAACGAAAGTTGAC (((..(((....)))))) | 33.2 °C | -11.7 kcal/mol

Row | Sequence | Tm [1] | folding enthalpy [2]
47 | GTCACACGAAAGTGAGAC (((.(((....))).))) | 55.1 °C | -31.9 kcal/mol
48 | GTCACAGGAAACTGTGAC (((((((....))))))) | 66.8 °C | -42.3 kcal/mol
49 | GTCACCCCGAAAGGGGAC (((..(((....)))))) | 41.4 °C | -10.1 kcal/mol
50 | GTCACCCGAAAGGGGAC (((.(((....)))))) | 55 °C | -20.1 kcal/mol
51 | GTCACCGAAAGGTAAGAC ((((((....)))..))) | 39 °C | -19.6 kcal/mol
52 | GTCACCGAAAGGTCGAC ((((((....))).))) | 48.1 °C | -20.1 kcal/mol
53 | GTCACCGAAAGGTCGGAC ((((((....)))..))) | 34.3 °C | -16 kcal/mol
54 | GTCACCGGAAACGGTAAC ((.((((....)))).)) | 38.4 °C | -16.6 kcal/mol
55 | GTCACCTCGAAAGAGGAC (((..(((....)))))) | 26.9 °C | -9.82 kcal/mol
56 | GTCACGGCGAAAGCCGAC (((..(((....)))))) | 27.9 °C | -6.5 kcal/mol
57 | GTCACTCGAAAGAGCGAC (((.(((....))).))) | 51.5 °C | -43.5 kcal/mol
58 | GTCACTCGAAAGAGGGAC (((.(((....))).))) | 60.9 °C | -50.4 kcal/mol
59 | GTCACTGGAAACAGTGGC (.(((((....))))).) | 53.7 °C | -40.8 kcal/mol
60 | GTCACTGGAAACGGTGAC (((((.(....).))))) | 52.7 °C | -47.5 kcal/mol
61 | GTCAGACCGAAAGGTGAC (((..(((....)))))) | 44.4 °C | -21.4 kcal/mol
62 | GTCAGAGCGAAAGCTGAC (((..(((....)))))) | 49.3 °C | -26.4 kcal/mol
63 | GTCAGATCGAAAGATGAC (((..(((....)))))) | 38.1 °C | -22.2 kcal/mol
64 | GTCAGCGAAAGCTGGGAC ((((((....)))..))) | 40.2 °C | -9.13 kcal/mol
65 | GTCAGCGAAAGCTTAGAC ((((((....)))..))) | 40 °C | -15.3 kcal/mol
66 | GTCAGCGAAAGCTTCGAC ((((((....)))..))) | 32.3 °C | -12 kcal/mol
67 | GTCAGCGGAAACGCCGAC (((.(((....))).))) | 49.2 °C | -26.9 kcal/mol
68 | GTCAGCGGAAACGTTGGC (.((.((....)).)).) | 42.2 °C | -26 kcal/mol
69 | GTCAGGACGAAAGTCGAC (((..(((....)))))) | 41.3 °C | -18.7 kcal/mol

Row | Sequence | Tm [1] | folding enthalpy [2]
70 | GTCAGGGAAACCTGAC ((((((....)))))) | 61.6 °C | -32.5 kcal/mol
71 | GTCAGGGGAAACCCTGGC (.(((((....))))).) | 53.6 °C | -27.7 kcal/mol
72 | GTCAGGGGAAACTCTGGC (.(((.(....).))).) | 36.4 °C | -24.5 kcal/mol
73 | GTCAGTGGAAACACTGAC (((((((....))))))) | 64.5 °C | -47.6 kcal/mol
74 | GTCAGTGGAAACATTGAC ((((.((....)).)))) | 45.3 °C | -29.2 kcal/mol
75 | GTCAGTGGAAACGCTGAC (((((.(....).))))) | 54.2 °C | -40.5 kcal/mol
76 | GTCATAACGAAAGTTGAC (((..(((....)))))) | 37.2 °C | -24.4 kcal/mol
77 | GTCATACGAAAGTACGAC (((.(((....))).))) | 42.9 °C | -28.7 kcal/mol
78 | GTCATATCGAAAGATGAC (((..(((....)))))) | 37.1 °C | -26.1 kcal/mol
79 | GTCATCCGAAAGGAAGAC (((.(((....))).))) | 49.3 °C | -29.9 kcal/mol
80 | GTCATCGAAAGATTAGAC ((((((....)))..))) | 32.2 °C | -14 kcal/mol
81 | GTCATCGGAAACGACGAC (((.(((....))).))) | 43.2 °C | -29.7 kcal/mol
82 | GTCATCGGAAACGATGAC (((((((....))))))) | 67.8 °C | -40 kcal/mol
83 | GTCATGGGAAACCACGAC (((.(((....))).))) | 39.9 °C | -31.9 kcal/mol
84 | GTCATGGGAAACCATGGC (.(((((....))))).) | 53.2 °C | -24.1 kcal/mol
85 | GTCATGGGAAACCGTGAC ((((.((....)).)))) | 52.9 °C | -42.3 kcal/mol
86 | GTCATGGGAAACTGTGAC ((((..(....)..)))) | 39.1 °C | -32.9 kcal/mol
87 | GTCATTCCGAAAGGAGAC (((..(((....)))))) | 29.2 °C | -10.2 kcal/mol
88 | GTCATTGAAAAATGAC ((((((....)))))) | 51.9 °C | -38.6 kcal/mol
89 | GTCATTGGAAACGATGAC (((((.(....).))))) | 46.7 °C | -41.1 kcal/mol
90 | GTCCAACCGAAAGGTGAC (((..(((....)))))) | 37.2 °C | -16.3 kcal/mol
91 | GTCCAACGAAAGTTAGAC (((.(((....))).))) | 38.5 °C | -29.6 kcal/mol
